Results on three compounds are retold here after ChEMBL document CHEMBL4041548, “Ester Prodrugs of IHVR-19029 with Enhanced Oral Exposure and Prevention of Gastrointestinal Glucosidase Interaction” (ACS Med Chem Lett, 2017).

Series [1] in a line: Apparent permeability of the compound across apical side to basolateral side in human Caco2 cells assessed as drug recovery at 5 uM measured after 2 hrs by LC-MS/MS analysis. Type of series: ADME, cell-based. As to conditions: Caco-2, read-out: Drug recovery. In general terms: Caco-2 cells form a polarised layer with tight junctions and transporters.
The test system of series [2] is Mus musculus. Kind of series: Prodrug activation in BALB/c mouse assessed as 3-(tert-butyl)-1-cyclohexyl-1-(6-((2R,3R,4R,5S)-3,4,5-trihydroxy-2-(hydroxymethyl)piperidin-1-yl)hexyl)urea half life at 100 mg/kg, po administered as single dose by LC-MS/MS analysis. To be noted: in vivo. Type of series: organism-based. The procedure, abridged:
(§1)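 Male BALB/c mice dosed with the prodrugs or the parent orally (25 or 100 mg/kg) or intravenously (5 mg/kg). The parent compound was quantified in plasma and PK parameters were derived from it. The first sampling point was 5 min post-dose, and prodrugs were tracked up to 4 h.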

Series [3] in a line: Stability in simulated intestinal fluid assessed as parent compound remaining at 5 uM measured after 4 hrs by LC-MS/MS analysis. In short, it runs like this: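 Chemical stability assessed by incubation in simulated gastric fluid and simulated intestinal fluid; percent of compound remaining was measured.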
Series [4] deals with Mus musculus. Kind of series: Prodrug activation in BALB/c mouse assessed as 3-(tert-butyl)-1-cyclohexyl-1-(6-((2R,3R,4R,5S)-3,4,5-trihydroxy-2-(hydroxymethyl)piperidin-1-yl)hexyl)urea Tmax at 25 mg/kg, po administered as single dose by LC-MS/MS analysis. Format: organism-based. As to conditions: in vivo. In short, it runs like this:
as §1

Series [5] in a line: Inhibition of endoplasmic reticulum alpha-glucosidase in human Huh7.5 cells infected with DENV assessed as reduction in viral growth by measuring DENV RNA level by qRT-PCR method. Format: cell-based. In short, it runs like this: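 Huh7.5 cells infected with dengue virus and treated with a concentration series of the compounds (n = 4). DENV RNA was quantified by qRT-PCR and the EC50 was calculated.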
In general terms: In qPCR the cycle at which signal appears reflects the starting amount.

For series [6], the system named is Mus musculus. Kind of series: Prodrug activation in po dosed BALB/c mouse assessed as 3-(tert-butyl)-1-cyclohexyl-1-(6-((2R,3R,4R,5S)-3,4,5-trihydroxy-2-(hydroxymethyl)piperidin-1-yl)hexyl)urea formation measured up to 4 hrs by LC-MS/MS analysis. To be noted: in vivo. Format: organism-based. The procedure, abridged: as §1
Series [7] relates to Mus musculus. Kind of series: Prodrug activation in BALB/c mouse assessed as 3-(tert-butyl)-1-cyclohexyl-1-(6-((2R,3R,4R,5S)-3,4,5-trihydroxy-2-(hydroxymethyl)piperidin-1-yl)hexyl)urea half life at 25 mg/kg, po administered as single dose by LC-MS/MS analysis. Type of series: organism-based. As to conditions: in vivo. In short, it runs like this:
as §1

Series [8] has as its system Mus musculus. Put plainly: Prodrug activation in po dosed BALB/c mouse assessed as 3-(tert-butyl)-1-cyclohexyl-1-(6-((2R,3R,4R,5S)-3,4,5-trihydroxy-2-(hydroxymethyl)piperidin-1-yl)hexyl)urea formation measured after 5 mins by LC-MS/MS analysis. Format: organism-based. To be noted: in vivo. The procedure, abridged:
as §1

Series [9] relates to Mus musculus. Kind of series: Prodrug activation in BALB/c mouse assessed as 3-(tert-butyl)-1-cyclohexyl-1-(6-((2R,3R,4R,5S)-3,4,5-trihydroxy-2-(hydroxymethyl)piperidin-1-yl)hexyl)urea formation at 100 mg/kg, po administered as single dose measured after 3 hrs by LC-MS/MS analysis. To be noted: in vivo. Type of series: organism-based. In short, it runs like this:
as §1

Take `CC(C)C(=O)OC[C@@H]1[C@@H](OC(=O)C(C)C)[C@H](OC(=O)C(C)C)[C@@H](OC(=O)C(C)C)CN1CCCCCCN(C(=O)NC(C)(C)C)C1CCCCC1`: the recovery at 2 h, 5 µM in series [1] was less than 60%. In addition, the t1/2 in series [2] amounted to 70.8 min; in series [7], 34.8 min. The Stability in [3] is 90%. Besides, the Tmax (as a rule, the time at which the peak concentration occurs) in series [4] came to 30 min. The EC50 (in general, the midpoint of the concentration-response curve) in series [5] came to 94.7 µM. In addition, in series [6], the Drug metabolism entry is given as “Metabolite_Notdetected”.
In the case of `CCCC(=O)OC[C@@H]1[C@@H](OC(=O)CCC)[C@H](OC(=O)CCC)[C@@H](OC(=O)CCC)CN1CCCCCCN(C(=O)NC(C)(C)C)C1CCCCC1`, the recovery at 2 h, 5 µM in series [1] was less than 60%. Moreover, the t1/2 in series [2] stood at 137 min; in series [7] it was 103 min. In addition, the Drug metabolism result is “Metabolite_Detected” in series [8] and greater than 1 µM in series [9]. Also, the Stability in series [3] is 72%. Also, the Tmax in series [4] was found to be 15 min. Further, in [5], the EC50 was 16.1 µM.
Turning to `CC(=O)OC[C@@H]1[C@@H](OC(C)=O)[C@H](OC(C)=O)[C@@H](OC(C)=O)CN1CCCCCCN(C(=O)NC(C)(C)C)C1CCCCC1`, the recovery at 2 h, 5 µM in series [1] is 9%. Also, the values for the t1/2 in [2] and in [7] were 43.2 min and 84 min, respectively. Moreover, in series [8], the Drug metabolism entry was “Metabolite_Detected”. Moreover, the Stability in series [3] is 91%. For the same compound, the Tmax in [4] came to 15 min. Besides, the EC50 in series [5] was found to be 15.6 µM.
